Assay results from ChEMBL document CHEMBL1132153, “Antitumor agents. 196. Substituted 2-thienyl-1,8-naphthyridin-4-ones: their synthesis, cytotoxicity, and inhibition of tubulin polymerization” (J Med Chem, 1999).
pEC50: −log10 of the molar value.

Columns and labels:
U-251 = test: In vitro growth inhibition of U251 CNS cancer cell line.; type: functional; conditions: Homo sapiens
CAKI-1 = test: In vitro cytotoxicity against CAKI-1 human renal cancer cells; type: functional; conditions: read-out: ED50 (the source's name)
Summary of the method: (§1)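 Panel of human tumor lines: KB nasopharyngeal epidermoid, A-549 lung, HCT-8 ileocecal, CAKI-1 renal, MCF-7 breast, SKMEL-2 melanoma. Growth measured by SRB assay and compared with untreated cells.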

Tubulin [1] = target: T1, Tubulin (Bos taurus, UniProt Q6B856+Q862L2+Q862F3); test: Inhibition of tubulin polymerization (ITP); type: functional
Summary of the method: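 Polymerization of electrophoretically homogeneous bovine brain tubulin at 12 µM, run with a range of inhibitor concentrations. IC50 is the concentration inhibiting polymerization by 50%, reported ± SD.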

SK-MEL-5 = test: In vitro growth inhibition of SK-MEL-5 melanoma cell line.; type: functional; conditions: Homo sapiens
OVCAR-3 = test: In vitro growth inhibition of OVCAR-3 ovarian cancer cell line.; type: functional; conditions: Homo sapiens
PC-3 = test: In vitro growth inhibition of PC-3 prostate cancer cell line.; type: functional; conditions: Homo sapiens
HCT-8 = test: In vitro cytotoxicity against HCT-8 human ileocecal cancer cells; type: functional; conditions: read-out: ED50 (the source's name); summary of the method: as §1
SW-620 = test: In vitro growth inhibition of SW-620 colon cancer cell line.; type: functional; conditions: Homo sapiens
MCF7 = test: In vitro cytotoxicity against MCF-7 human breast cancer cells; type: functional; conditions: read-out: ED50 (the source's name); summary of the method: as §1
A549 = test: In vitro cytotoxicity against A-549 human lung cancer cells; type: functional; conditions: read-out: ED50 (the source's name); summary of the method: as §1
MDA-N = test: In vitro growth inhibition of MDA-N breast cancer cell line.; type: functional; conditions: Homo sapiens
RXF 393 = test: In vitro growth inhibition of RXF-393 renal cancer cell line.; type: functional; conditions: Homo sapiens
KB [2] = test: In vitro cytotoxicity against KB-Vin cancer cell line.; type: functional; conditions: Homo sapiens, read-out: ED50 (the source's name)
KB [3] = test: In vitro cytotoxicity against KB human epidermoid carcinoma of the nasopharynx; type: functional; conditions: read-out: ED50 (the source's name); summary of the method: as §1
MDA-MB-435 = test: In vitro growth inhibition of MDA-MB-435 breast cancer cell line.; type: functional; conditions: Homo sapiens
SK-MEL-2 [4] = test: In vitro cytotoxicity against SKMEL-2 human melanoma cancer cells; type: functional; conditions: read-out: ED50 (the source's name); summary of the method: as §1
NCI-H23 = test: In vitro growth inhibition of NCI-H23 non small cell lung cancer cell line.; type: functional; conditions: Homo sapiens
HL-60 [5] = test: In vitro growth inhibition of HL-60 (TB) leukemia cell line.; type: functional; conditions: Homo sapiens
Summary of the method: (§2)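 Human leukemia HL-60(TB) cells exposed to compound in vitro. The read-out is log GI50 in molar units, defined as the log concentration that reduced cell growth to 50% of the level in untreated controls.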

Tubulin [6] = target: T1, Tubulin; test: Concentration inhibiting tubulin polymerization (ITP); type: functional
Tubulin (Bos taurus) [7] = target: T2, Tubulin (Bos taurus) (UniProt Q6B856+Q862L2+Q862F3); test: Concentration inhibiting [3H]colchicine binding to tubulin, at a concentration of 5 uM; type: protein assay
Summary of the method: (§3)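 Inhibition of [³H]colchicine binding to electrophoretically homogeneous bovine brain tubulin (1 µM). [³H]colchicine and inhibitor each at 5 µM. Result given as % inhibition.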

KB [8] = test: In vitro cytotoxicity against KB-Vin cancer cell line; type: functional; conditions: Homo sapiens, read-out: ED50 (the source's name)
SK-MEL-2 [9] = test: In vitro cytotoxicity against SKMEL-2 human melanoma cancer; type: functional; conditions: read-out: ED50 (the source's name); summary of the method: as §1
Tubulin (Bos taurus) [10] = target: T2, Tubulin (Bos taurus); test: Concentration inhibiting [3H]-colchicine binding to tubulin; type: protein assay; conditions: concentration not given here; summary of the method: as §3
HL-60 [11] = test: In vitro growth inhibition of HL-60 (TB) leukemia cell line; type: functional; conditions: Homo sapiens; summary of the method: as §2

| Compound | GI50 (U-251) [µM] | pEC50 (CAKI-1) | IC50 (Tubulin [1]) [µM] | GI50 (SK-MEL-5) [µM] | GI50 (OVCAR-3) [µM] | GI50 (PC-3) [µM] | pEC50 (HCT-8) | GI50 (SW-620) [µM] | pEC50 (MCF7) | pEC50 (A549) | GI50 (MDA-N) [µM] | GI50 (RXF 393) [µM] | pEC50 (KB [3]) | GI50 (MDA-MB-435) [µM] | GI50 (NCI-H23) [µM] | GI50 (HL-60 [5]) [µM] | other results |
| --- | --- | --- | --- | --- | --- | --- | --- | --- | --- | --- | --- | --- | --- | --- | --- | --- | --- |
| Cc1cnc2nc(-c3sccc3C)cc(O)c2c1 | 9.12 | < 5.30 | 3.8 | 2.04 | 3.8 | 5.37 | 6.00 | 4.17 | 5.96 | 5.60 | 0.676 | 4.47 | 5.89 | 0.324 | – | – | pEC50 (KB [2]): 5.72 |
| Cc1ccc2c(O)cc(-c3ccco3)nc2n1 | – | < 5.00 | 14 | – | – | – | < 5.00 | – | < 4.70 | < 5.00 | – | – | < 5.00 | – | – | – | pEC50 (SK-MEL-2 [4]): < 5.00 |
| Cc1ccc2c(O)cc(-c3sc4ccccc4c3C)nc2n1 | 38.9 | – | 13 | 14.8 | 19.5 | 33.1 | – | 20 | – | – | 17 | 17 | – | 4.79 | 19.5 | 18.6 | – |
| Cc1ccc2c(O)cc(-c3ccc(Br)s3)nc2n1 | – | – | – | – | – | – | < 6.10 | – | < 6.10 | < 5.51 | – | – | 6.10 | – | – | – | IC50 (Tubulin [6]): 1.5 µM; pEC50 (KB [2]): 6.30; inhibition (Tubulin (Bos taurus) [7]): 19%; pEC50 (SK-MEL-2 [4]): < 5.00 |
| Cc1ccc2c(O)cc(-c3ccc(Cl)s3)nc2n1 | 1.2 | – | 1.7 | 0.38 | 2.04 | 1.58 | – | – | – | – | 0.186 | 2.04 | – | 0.38 | 1 | 0.204 | – |
| Cc1ccc2c(O)cc(-c3cccnc3)nc2n1 | – | 5.30 | 7.7 | – | – | – | 5.68 | – | 5.92 | 5.34 | – | – | 5.52 | – | – | – | pEC50 (KB [8]): 5.60; pEC50 (SK-MEL-2 [9]): < 5.00 |
| Cc1ccc2c(O)cc(-c3cc4ccccc4s3)nc2n1 | > 100 | – | > 40 | > 100 | > 100 | > 100 | – | > 100 | – | – | > 100 | 51.3 | – | > 100 | > 100 | > 100 | – |
| Cc1ccc2c(O)cc(-c3sccc3C)nc2n1 | 0.468 | – | 2.8 | 0.178 | 0.661 | 0.245 | – | 0.145 | – | – | 0.0776 | 0.631 | – | 0.107 | 0.145 | 0.174 | – |
| Cc1ccc2c(O)cc(-c3csc4ccccc34)nc2n1 | – | – | – | < 0.01 | < 0.01 | – | – | < 0.01 | – | – | < 0.01 | < 0.01 | – | < 0.01 | 0.0219 | < 0.01 | IC50 (Tubulin [6]): 0.37 µM; inhibition (Tubulin (Bos taurus) [7]): 65% |
| Cc1ccc2c(O)cc(-c3ccc(C)s3)nc2n1 | 0.324 | – | 1.7 | 0.204 | 0.257 | 0.204 | – | 0.0479 | – | – | 0.0229 | 0.195 | – | 0.0234 | 0.138 | 0.0776 | – |
| Cc1cnc2nc(-c3csc4ccccc34)cc(O)c2c1 | – | 6.87 | – | – | – | – | 7.24 | – | 6.90 | 7.25 | – | – | 7.57 | – | – | – | inhibition (Tubulin (Bos taurus) [10]): 26%; IC50 (Tubulin [6]): 0.91 µM; pEC50 (SK-MEL-2 [4]): 6.87 |
| Cc1cnc2nc(-c3ccc(C)s3)cc(O)c2c1 | – | 5.90 | 2.7 | – | – | – | 6.05 | – | 5.96 | 5.89 | – | – | 5.96 | – | – | – | pEC50 (KB [2]): 5.96; pEC50 (SK-MEL-2 [9]): < 5.60 |
| Cc1ccc2c(O)cc(-c3cc(C)sc3C)nc2n1 | 3.47 | – | 4.8 | 0.661 | 2.82 | 2.24 | – | 1.41 | – | – | 0.631 | 1.91 | – | 0.372 | 1.23 | 1.55 | – |
| Cc1ccc2c(O)cc(-c3ccsc3)nc2n1 | 3.89 | – | 7 | 2.57 | 5.13 | 3.09 | < 5.51 | 1 | < 5.51 | < 5.20 | 0.363 | 3.24 | 5.20 | 0.49 | 1.86 | – | GI50 (HL-60 [11]): 2.19 µM |
| Cc1cc(C)c2c(O)cc(-c3csc4ccccc34)nc2n1 | – | < 6.30 | – | – | – | – | – | – | 6.30 | 6.52 | – | – | 6.92 | – | – | – | inhibition (Tubulin (Bos taurus) [10]): 26%; IC50 (Tubulin [6]): 0.78 µM |
| Cc1ccnc2nc(-c3csc4ccccc34)cc(O)c12 | – | < 6.60 | – | – | – | – | – | – | 6.60 | 6.70 | – | – | 7.40 | – | – | – | inhibition (Tubulin (Bos taurus) [10]): 22%; IC50 (Tubulin [6]): 1.2 µM |
| Cc1ccc2c(O)cc(-c3cccs3)nc2n1 | 17 | – | 6 | 6.03 | 30.9 | 9.33 | – | 2.95 | < 5.80 | < 5.20 | 1.86 | 11.2 | 5.20 | 2 | 4.37 | 2.69 | pEC50 (KB [8]): 5.02 |
| Cc1ccc2c(O)cc(-c3sc(-c4ccccc4)cc3C)nc2n1 | – | – | 14 | 3.39 | 21.4 | – | – | 10 | – | – | 3.89 | 36.3 | – | 3.55 | 6.03 | 5.5 | – |
